Laboratory results as given in ChEMBL document CHEMBL4513216, “Probing the Open Global Health Chemical Diversity Library for Multistage-Active Starting Points for Next-Generation Antimalarials” (ACS Infect Dis, 2020).

Assay: Toxicity liver stage against HepG2, at 10uM
Assay type: cell-based
Parameters: test concentration 10 uM, cell line HepG2-A16-CD81EGFP
Conditions: human, HepG2-A16-CD81EGFP cells; read-out: INHIBITION
Outline: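 Uninfected HepG2-A16-CD81EGFP cells, 3 × 10^3 per well, 1536-well, plated on prespotted compound at 10 μM final, parasite-free screening media added to match infected plates; puromycin 10 μM positive, DMSO 0.5% negative; run in parallel with 48 h PbLuc assay at 37 °C, 5% CO2; viability by CellTiter-Glo luminescence, normalized to controls.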

Row | SMILES | cytotoxicity at 10 µM
1 | c1cncc(-c2nnc([C@H]3CCN(CC4CC4)C3)o2)c1 | 9.06%
2 | COc1ccc(-c2cn3c(n2)CO[C@@H](CNCc2ccccn2)C3)cc1 | -11.8%
3 | Cc1cc(=O)n2nc(-c3cccs3)nc2n1CC(=O)NC(C)C | 12.7%
4 | CN(C)c1ccc(C(CNS(=O)(=O)c2cccs2)N2CCCC2)cc1 (configuration not stated) | 2.31%
5 | CCc1cnc2c(c1NCc1ccc(OC)cc1)c(=O)n(C)c(=O)n2C | 5.79%
6 | Cc1cc(=O)[nH]c(-n2nc(C)c(CCC(=O)Nc3nc(C)cs3)c2C)n1 | 5.61%
7 | O=C(c1ncn2c1CNS(=O)(=O)c1ccccc1-2)N1CCCCCC1 | 9.79%
8 | Cc1cccc(COC[C@H]2CC[C@H]3[C@H](CCN3Cc3ccco3)O2)n1 | -172%
9 | O=C1CSC(c2ccsc2)c2c(n(C3CCOCC3)[nH]c2=O)N1 (configuration not stated) | 9.53%
10 | CCn1nc(C)c2nc(C(C)C)nc(NCCc3ccc(O)cc3)c21 | 18.1%
11 | CCN1CCN(c2ncc3c(=O)n(Cc4ccco4)ccc3n2)CC1 | -15.9%
12 | CCn1cc(C(=O)NCc2csc(C3CC3)n2)c(C)n1 | 27.4%
13 | COCC(=O)NC[C@]1(O)CN(Cc2ccc3c(c2)OCCO3)C[C@H]1O | 1.88%
14 | CN1CCC(CCc2ccnc(NC(=O)c3ccccn3)c2)CC1 | -2.12%
15 | Cc1cc(N2CCOCC(Cc3ccc4[nH]ccc4c3)C2)ncn1 (configuration not stated) | -3.77%
16 | O=C(c1ccccn1)N1CCC2(COc3ncccc3S(=O)(=O)N2)C1 (configuration not stated) | 8.96%
17 | CC(C)CCN1CCC2(CNS(=O)(=O)c3cccnc3O2)C1 (configuration not stated) | 4.1%
18 | Cc1noc(C)c1CNC1CCN(c2ccccc2OC(F)F)C1 (configuration not stated) | 9.5%
19 | Cn1cnnc1S(=O)(=O)Cc1cc(Cl)c2c(c1)OCO2 | -36.6%
20 | CCN(CC)S(=O)(=O)CC(=O)N1CCc2ccc(F)cc21 | -4.73%
21 | O=C(c1ccc(F)cc1)N(CCCO)S(=O)(=O)c1cccs1 | -6.24%
22 | Cc1nc(CN2CCCC(C)(CO)C2)no1 (configuration not stated) | 5.89%

Row | SMILES | cytotoxicity at 10 µM
23 | CCc1ccc(C(=O)N2CCCC(c3nn[nH]n3)C2)cc1 (configuration not stated) | 4.6%
24 | Cc1cc(CN(C)C(=O)Nc2ccccc2C)no1 | -8.75%
25 | Cc1nc(NS(=O)(=O)c2ccc(C)c(Br)c2)no1 | 11.2%
26 | N#Cc1cccc(CNCCC(=O)N2CCc3sccc3C2)c1 | 1.04%
27 | c1csc(N2CCCN(c3ncnc4sccc34)CC2)n1 | 45.3%
28 | CCc1cccc(OCCn2cccc(C#N)c2=O)c1 | 9.04%
29 | COc1cccc2c1N(CC(=O)Nc1ccc(Br)cn1)CCC2 | 36.5%
30 | CC(C)S(=O)(=O)CCN1CCc2c(ncn2C2CC2)C1 | -13.9%
31 | CSc1cc2c(cc1NC(=O)NCC1CCOC1)OCCO2 (configuration not stated) | -4.54%
32 | CC(C)Sc1nnnn1C1CCCC1 | -8.61%
33 | CCCS(=O)(=O)N1CCC(NC(=O)c2cc3ccccc3s2)CC1 | 4.69%
34 | COc1ccc(C(=O)N2CCOCC2c2ccc(C)o2)cc1 (configuration not stated) | -2.24%
35 | CC(=O)NCCc1ccc(S(=O)(=O)N(C)C(C)CC(C)C)s1 (configuration not stated) | -1.88%
36 | CN(C)CCN(Cc1ccc(Cl)cc1)C(=O)c1cnccn1 | -1.85%
37 | CCNS(=O)(=O)c1ccc(C)c(C(=O)N(C)Cc2ccccc2C)c1 | 0.997%
38 | O=C(NC1CC1)c1cc(NC(=O)N2CCOCC2)ccc1Cl | -4.15%
39 | CC(NC(=O)c1ccnn1C)c1ccc(OCC2CC2)c(F)c1 (configuration not stated) | 48.8%
40 | Cc1cnn(CC2CN(CC(=O)Nc3cccnc3)CCO2)c1 (configuration not stated) | 8.1%
41 | Cc1ccc(-n2cc(S(=O)(=O)Nc3cccc(C(=O)O)c3C)cn2)cc1 | -1.74%
42 | CNC(=O)c1cccc(CNC(C)c2ccc(F)cc2N(C)C)c1 (configuration not stated) | 0.508%
43 | NC(=O)NC(=O)CCSCc1coc(-c2ccc(F)cc2)n1 | -7.45%
44 | COc1ccc(C(N)=O)cc1NCc1nc(-c2cccs2)oc1C | 1.83%

Row | SMILES | cytotoxicity at 10 µM
45 | COCCC(=O)Nc1ccnn1-c1ccccc1 | -2.55%
46 | CCC(=O)Nc1cc(Br)cnc1OCC(F)(F)F | -1.24%
47 | CCCN(C)CC1CCN(c2ncc(Br)cn2)C1 (configuration not stated) | -6.68%
48 | CC(C)(C)n1cc(C(=O)O)c(-c2ccc(F)cc2F)n1 | 6.92%
49 | COCC(=O)NCCC(=O)N1CCN(S(=O)(=O)c2ccc(Br)cc2)CC1 | -38.2%
50 | NS(=O)(=O)c1ccc(NC(=O)CSc2ccc3c(c2)CCC3)cc1 | -9.06%
51 | Cc1cc(CN2CC[C@H]3C[C@@H](c4nc(C5CC5)cs4)O[C@@H]3C2)no1 | -104%
52 | O=S(=O)(C1CC1)N1Cc2nccn2CC(Cn2cncn2)C1 (configuration not stated) | 1.02%
53 | CC(C)NC(=O)N1CCC2(CC1)CC[C@@]1(C(=O)N(C)C)CN(C)C[C@@H]21 | -108%
54 | Cc1occc1C(=O)N1CC[C@H]2C[C@@H](c3nnc(C4CC4)o3)O[C@@H]2C1 | -111%
55 | Cc1cccc(C(=O)N2CCn3c(CN4CCN(C)CC4)cnc3C2)n1 | -75.2%
56 | COCC1CN(C(=O)c2cccs2)Cc2nccn2C1 (configuration not stated) | -104%
57 | Cc1nccc([C@@H]2C[C@@H]3CCN(Cc4c(C)noc4C)C[C@H]3O2)n1 | -76.9%
58 | O=C(N1CCOCC1)N1CCC2(CC1)CN(c1ccccn1)CCO2 | -78.2%
59 | COc1ccc(CN2CCC3(CC2)CCN(c2ncccn2)CC3)cc1 | -1.08%
60 | CC(C)c1cc(NCC2(CO)CCC2)ncn1 | 4.66%
61 | CC(C)[C@H]1CN(Cc2ccccn2)C[C@@H]1NS(=O)(=O)C1CC1 | -0.578%
62 | Fc1ccc(CC2CCN(Cc3cscn3)CC2)cc1 | -7.27%
63 | CC1CCCCN1C(=O)c1coc(COc2cccc3cnccc23)n1 (configuration not stated) | -143%
64 | CC(C)=CCN1CCN(Cc2cccc(C)n2)CC1CCO (configuration not stated) | 1.99%
65 | O=C(NC1CC1)c1ccnc(N2CCOC(c3ccc(Cl)cc3)C2)c1 (configuration not stated) | 4.44%
66 | Cc1cnc(N2CCC(c3ccccc3)CC2)nc1-c1ccnn1C | 4.68%

Row | SMILES | cytotoxicity at 10 µM
67 | CC(=O)C(C)CC(=O)N(Cc1cccc(C)c1)C(C)C (configuration not stated) | -3.73%
68 | CC(C)=CCC/C(C)=C/CN1CCN(C)C2(CCNC(=O)CC2)C1 (configuration not stated) | -54.1%
69 | Cc1c(CN2CC[C@@H](N3CCC(O)CC3)[C@H](O)C2)[nH]c2ccc(F)cc12 | 4.07%
70 | O=C(O)c1ccc(CC2CCN(Cc3ccc(-c4cc[nH]n4)o3)C2)cc1 (configuration not stated) | 6.37%
71 | CSCc1ccc(N2CCC(C(O)CC(C)C)CC2)nc1 (configuration not stated) | 11.4%
72 | CN(C)CCC(Nc1nc(N)nc2c1CCNCC2)c1ccccc1 (configuration not stated) | -4.32%
73 | COc1ccccc1[C@@H]1CN(Cc2ccc3nsnc3c2)C[C@H]1C(=O)O | -4.18%
74 | Cc1cc(CNc2nccc(N)n2)c2[nH]c(C)c(C)c2c1 | -1.86%
75 | CC(C)(C)CN1CCCC2(CCN(C(=O)c3cn[nH]c3)C2)C1 (configuration not stated) | 2.87%
76 | Cc1nccn1CCC1CCCCN1C(=O)c1ccc(N(C)C)cc1 (configuration not stated) | 0.811%
77 | OC1(CNCCSc2ccccn2)CNCCOC1 (configuration not stated) | -9.41%
78 | Cc1ccccc1-n1cc(-c2ccnc(N[C@H](CO)C(C)C)n2)cn1 | 4.43%
79 | Cc1nc(N2CCCCC2)ncc1-c1cc(=O)[nH]c(N2CCCC2)n1 | 1%
80 | O=C(C1CCCC1)N1CCC(C2CCN(Cc3ccc(Cl)cc3)C2)CC1 (configuration not stated) | -2.45%
81 | O[C@@H]1CN(c2nc3ccccc3s2)CC[C@H]1c1ccc2c(c1)OCO2 | 52.7%
82 | COc1cc(NC(=O)c2ccc(CN3CC[C@H](O)C3)cc2)cc(OC)c1 | 10.5%
83 | CN1CCCC1c1ccc(C(=O)N2CCc3ccccc3C2)s1 (configuration not stated) | 1.66%
84 | CSc1ccc(-c2nc(CN3CCC(NC(C)=O)C3)c(C)o2)cc1 (configuration not stated) | 1.24%
85 | Cc1ccsc1[C@@H]1CCN(C(=O)c2cc3ccccc3[nH]2)C[C@H]1O | 29%
86 | CS(=O)(=O)c1snnc1C1CCN(Cc2ccncc2)CC1 | 2.31%
87 | O=C(NCCCNc1ccc(C(F)(F)F)cn1)c1ccc(F)cc1 | -8.72%
88 | Cc1csc(NC(=O)CN2CCc3c(nc(C4CC4)n3C)C2)n1 | -6.6%

Row | SMILES | cytotoxicity at 10 µM
89 | CC(c1ccco1)N(C)Cc1nc2c(cnn2C)c(=O)[nH]1 (configuration not stated) | -3.29%
90 | CCc1ncc2c(n1)CN(CC(=O)Nc1ccc(Cl)cn1)CC2 | 1.47%
91 | CC(=O)Nc1nc(C(=O)NCc2ccc(N3CCCCCC3)nc2)cs1 | 4.74%
92 | Cn1cc(CN2CC[C@H]3O[C@H](C(=O)NC4CC4)CC[C@H]32)c2ccccc21 | 8.82%
93 | COc1ccc(C(C)NCc2ccc(OC)c(OC)c2OC)cc1F (configuration not stated) | 55.9%
94 | Cc1ncnc2c1CCN(C(=O)c1ccncc1F)CC2 | -71.1%
95 | O=C(C1CC1)N1CCC2(CC1)COCCN2Cc1ccc(F)cc1 | -69.4%
96 | Cn1cnc(S(=O)(=O)N2CC3(CCN(CC4CC4)C3)C2)c1 | -99.2%
97 | O=C(Cc1ccccn1)N1CCN2C[C@H](OCCN3CCCC3)C[C@H]2C1 | -77.2%
98 | C1CC(N2Cc3nnn(CC4CC4)c3C(COCC3CC3)C2)C1 (configuration not stated) | 5.57%
99 | CCN(CC)C(=O)c1nc2c(s1)CCN(Cc1cccc(OC)c1)CC2 | 2.77%
100 | O=C(c1cccs1)N1CCCC2(COCCN(c3cccnc3)C2)C1 (configuration not stated) | -70.3%
101 | Cc1ccc2c(n1)N(CC(C)C)CCN(S(C)(=O)=O)C2 | -65.7%
102 | Cc1ccc(C(=O)N2CC[C@H]3[C@H]2CCN3CC2CCOCC2)cc1F | -83.3%
103 | Cc1nnc(N2C[C@H]3OCC[C@H]3[C@H](C(=O)NCC3CC3)C2)s1 | 2.03%
104 | COc1cccc(CN2C[C@@H]3COC[C@]3(COc3cccnc3)C2)c1 | -64.7%
105 | COc1ccc(CN2C[C@@H]3COC[C@@H](N4CCN(C)CC4)[C@@H]3C2)cc1 | -103%
106 | Cc1ccc(CN2CC[C@H]3O[C@@H](C(=O)N4CCCO4)CC[C@H]32)s1 | -3.29%
107 | CN(C)S(=O)(=O)N1C[C@H]2CC[C@@H](C1)N(CCC(=O)NCc1ccco1)C2 | -6.74%
